For data set [1], the system named is Mus musculus. Description: Phototoxicity in ICR mouse assessed as ear weight at 0.45 mg/kg, iv followed by 10 mW/cm2 light irradiation for 10 mins at 3 days after drug challenge measured after 1 day of light irradiation (reference value: 12.8 +/- 1.5 mg). As to conditions: in vivo. Format: organism-based.
For data set [2], the system named is Cavia porcellus. Description: Phototoxicity in guinea pig assessed as change in right ear weight 4.5 mg/kg, iv followed by 10 mW/cm2 light irradiation for 10 mins measured after 1 day of light irradiation (reference value: 40.4 +/- 2.4 mg). Format: organism-based. Conditions: in vivo.
A short description of data set [3]: Emission property of a compound in DMSO assessed as red shift at 5 uM on excitation with light at 410 to 415 nm by 3D fluorescence spectra analysis. Format: physicochemical. The gist of the method: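 Stock 1 mM in DMSO, measured at […] (so in the source); excitation scanned 350–640 nm, emission 600–750 nm, 1 nm steps, room temperature, quartz cuvettes; 3D fluorescence matrix spectra recorded.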

The test system of data set [4] is Mus musculus. Nature of the data set: Phototoxicity in ICR mouse assessed as ear weight at 0.45 mg/kg, iv followed by 10 mW/cm2 light irradiation for 10 mins at 5 days after drug challenge measured after 1 day of light irradiation (reference value: 12.9 +/- 1.4 mg). Format: organism-based. As to conditions: in vivo.
Data set [5] concerns Cavia porcellus. Nature of the data set: Phototoxicity in guinea pig assessed as change in left ear weight 4.5 mg/kg, iv followed by 10 mW/cm2 light irradiation for 10 mins measured after 1 day of light irradiation (reference value: 39.2 +/- 1.8 mg). Conditions: in vivo. Format: organism-based.
Data set [6] has as its system A549. Description: Photodynamic antitumor activity against human A549 cells xenografted in BALB/c nude mouse assessed as decrease in tumor weight at 0.3 mg/kg, iv followed by laser light irradiation at 120 J/cm2 measured after 14 days. It counts as functional. In a few lines: (§1)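 Male BALB/c nude mice (5–6 weeks, 14–16 g) given 2×10^6 A549 cells s.c. in 0.2 mL PBS; at 6–7 mm tumors randomized into ten groups; drug via tail vein, 650 nm diode laser 120 J/cm2 at 180 mW/cm2 24 h later; caliper volume a×b²/2, followed 14 days.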

Data set [7] is described as follows: Drug uptake in BALB/c nude mouse xenografted with A549 cells assessed as drug level in heart at 0.3 mg/kg, iv measured at 12 hrs by fluorescence assay. Conditions: in vivo. It counts as ADME, organism-based. The gist of the method:
(§2)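 A549 tumor-bearing mice dosed via tail vein (1 mg/kg in methods; 0.3 mg/kg in text) at tumors ~150–170 mm3, n = 3; whole-body imaging 0–24 h; at 6 and 12 h mice killed, heart, liver, spleen, lung, kidney, brain, tumor imaged ex vivo, excitation 420 nm, emission 650 nm.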

The nature of data set [8]: Drug uptake in BALB/c nude mouse xenografted with A549 cells assessed as drug level in lung at 0.3 mg/kg, iv measured at 12 hrs by fluorescence assay. It counts as ADME, organism-based. As to conditions: in vivo. In a few lines:
as §2

Data set [9] is described as follows: Induction of ROS generation in DMF solution assessed as ROS quantum yield at 2 uM followed by irradiation measured every 10 secs by spectrophotometric analysis. It counts as functional.
In data set [10] the test system is A549. Nature of the data set: Induction of ROS generation in human A549 cells assessed as increase in green fluorescence irradiated with 650 nanometer laser light preincubated for 4 hrs followed by DCFH-DA addition for 20 mins by fluorescent microscopic method relative to untreated control. It counts as functional, cell-based. The gist of the method: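 A549 cells given photosensitizer for 4 h, irradiated with 650 nm laser at 2 J/cm2, then DCFH-DA for 20 min; green emission at 525 nm (488 nm excitation) viewed by fluorescence microscopy; controls without light and laser without drug.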

Data set [11] in a line: Drug uptake in BALB/c nude mouse xenografted with A549 cells assessed as drug level in liver at 0.3 mg/kg, iv measured upto 12 hrs by fluorescence assay. It counts as ADME, organism-based. Conditions: in vivo. The gist of the method: as §2
Data set [12] in a line: Induction of singlet oxygen generation in DMF solution assessed as singlet oxygen quantum yield by measuring reduction in TEMP irradiated with 650 nanometer laser light in every 20 secs by ESR assay. It counts as functional. In a few lines:
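ESR at room temperature: 9.65 GHz microwave frequency, 15 mW power, 3400–3500 G scan field, 0.8 G modulation amplitude, 15.5 s scan time, 32 scans.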

Data set [13] relates to A549. Nature of the data set: Photodynamic antitumor activity against human A549 cells xenografted in BALB/c nude mouse assessed as increase in tumor tissue damage at 0.3 mg/kg, iv incubated for 24 hrs followed by laser light irradiation at 120 J/cm2 measured up to 14 days. It counts as functional, organism-based. In a few lines:
as §1
In general terms: In xenograft studies the graft and the host belong to different species.

In data set [14] the test system is A549. Description: Photodynamic antitumor activity against human A549 cells xenografted in BALB/c nude mouse at 0.15 mg/kg, iv followed by laser light irradiation at 120 J/cm2 measured after 14 days. Format: functional, organism-based. In a few lines: as §1
Data set [15] in a line: Therapeutic index, ratio of TC50 for human A549 cells under dark to IC50 for human A549 cells irradiated with 1 J/cm2 of 650 nanometer laser light. Conditions: read-out: TI. Format: toxicity, cell-based. In a few lines:
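A549 cells (F-12K, 10% FBS, 37 °C, 5% CO2) seeded 24 h, then exposed to 0–10 photosensitizer for 24 h. Dark arm: MTT 48 h later. Light arm: 650 nm laser, 1 J/cm2 (25 mW/cm2, 40 s), then MTT. A570 viability relative to control, triplicate. Ratio = dark TC50 / irradiated IC50.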

The nature of data set [16]: Drug uptake in BALB/c nude mouse xenografted with A549 cells assessed as drug level in kidney at 0.3 mg/kg, iv measured at 12 hrs by fluorescence assay. Format: ADME, organism-based. Conditions: in vivo. The gist of the method: as §2
Data set [17] deals with Mus musculus. Description: Phototoxicity in ICR mouse assessed as ear weight at 0.45 mg/kg, iv followed by 10 mW/cm2 light irradiation for 10 mins at 7 days after drug challenge measured after 1 day of light irradiation (13.2 +/- 1.6 mg). Conditions: in vivo. It counts as organism-based.
Data set [18] is described as follows: Drug uptake in human A549 cells incubated upto 24 hrs by fluorescence spectrophotometer analysis. Format: ADME, cell-based. As to conditions: a549, 24 h. In a few lines:
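A549 cells (F-12K, 10% FBS, 37 °C, 5% CO2) grown in 24 wells and exposed to photosensitizer for 0.5, 1, 2, 4, 8, 12 or 24 h; cells harvested by digestion, fluorescence read on a spectrophotometer.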

The nature of data set [19]: Drug uptake in BALB/c nude mouse xenografted with A549 cells assessed as drug level in spleen at 0.3 mg/kg, iv measured at 12 hrs by fluorescence assay. Conditions: in vivo. It counts as ADME, organism-based. The gist of the method: as §2
The subject of data set [20] is Mus musculus. Nature of the data set: Phototoxicity in ICR mouse assessed as change in auricles 0.45 mg/kg, iv in presence of 10 mW/cm2 light irradiation for 10 mins upto 7 days measured after 1day of light irradiation by H and E staining based microscopic analysis. Conditions: in vivo. Format: organism-based.
The subject of data set [21] is Cavia porcellus. Description: Phototoxicity in guinea pig assessed as change in back skin weight 4.5 mg/kg, iv followed by 10 mW/cm2 light irradiation for 10 mins measured after 1day of light irradiation (reference value: 72.4 +/- 3.1 mg). It counts as organism-based. As to conditions: in vivo, 24 h.
For data set [22], the system named is Mus musculus. Description: Phototoxicity in ICR mouse assessed as change in exposed neck skin 0.45 mg/kg, iv in presence of 10 mW/cm2 light irradiation for 10 mins upto 7 days measured after 1day of light irradiation by H and E staining based microscopic analysis. It counts as organism-based. As to conditions: in vivo.

Activity calls are given as the source filed them. The rule behind the calls is not given here.

Take `CCCCOC(C)c1c(C)c2cc3nc(c4c5[nH]c(cc6nc(cc1[nH]2)C(C)=C6CC)c(C)c5C(=O)C4)[C@@H](CCC(=O)NCC(=O)CCC(=O)O)[C@@H]3C` (some centres undefined): the Activity in the data set on Mus musculus [1] is 13.1 mg; with Cavia porcellus [2], 43.6 mg; in [3], 661 to 669 nm; in the data set on Mus musculus [4], 13.5 mg; in the data set with Cavia porcellus [5] it was 42.3 mg; in the data set with A549 [6], 0.0138 g. In addition, the Activity is listed as 12.9 mg in the data set with Mus musculus [17], “Non-Toxic” in the data set with Mus musculus [20], 75.2 mg in the data set on Cavia porcellus [21] and “Non-Toxic” in the data set with Mus musculus [22]. The Drug uptake entry is listed as “Not Active” in data set [7]; “Not Active” in data set [8]; “Active” in [11]; “Not Active” in data set [16]; “Active” in [18]; “Not Active” in [19]. The Ratio in data set [9] worked out at 1.56. Also, the result (in the data set with A549 [10]; in [12]; with A549 [13]; with A549 [14]) was Active. Moreover, the selectivity ratio in [15] came to 8.74.
For the compound `CCC1=C(C)c2cc3[nH]c(cc4nc(c5c6[nH]c(cc1n2)c(C)c6C(=O)C5)[C@@H](CCC(=O)NCC(=O)CCC(=O)O)[C@@H]4C)c(C)c3C(C)OCCO` (some centres undefined), the Activity with Mus musculus [1] is 13.2 mg; in the data set on Cavia porcellus [2], 41.9 mg; in data set [3], 661 to 669 nm; in the data set with Mus musculus [4], 12.9 mg; in the data set on Cavia porcellus [5], 41.6 mg; in the data set on A549 [6] it was 0.0296 g. Besides, the Activity in the data set with Mus musculus [17] is on record as 13.4 mg; in the data set with Mus musculus [20] it was “Non-Toxic”; in the data set on Cavia porcellus [21], 74.3 mg; in the data set with Mus musculus [22], “Non-Toxic”. Further, the Drug uptake result in data set [7] is recorded as “Not Active”; in data set [8] it was “Not Active”; in data set [11] it was “Active”; in data set [16], “Not Active”; in data set [18] it was “Active”; in data set [19] it was “Not Active”. In addition, the Ratio in data set [9] worked out at 1.35. Further, the result (with A549 [10]; in [12]; in the data set with A549 [13]; in the data set on A549 [14]) was Active. In data set [15], the selectivity ratio came to 8.97.
